Published values collected from several papers.
Protocols differ between the studies behind these lines. pIC50: −log10 of the molar value.
Read-out: cell growth or viability

| SMILES | cell line | method | tested at | time | measurement | value |
| --- | --- | --- | --- | --- | --- | --- |
| Cc1cn([C@H]2C[C@H](N=[N+]=[N-])[C@@H](CO)O2)c(=O)[nH]c1=O | TZM-bl | MTT |  | 48 h | CC50 | > 200 µg/mL |
| C=C(C)C(CC=C(C)C)Cc1c(O)cc(OC)c2c1O[C@H](c1ccc(O)cc1O)CC2=O (single isomer, unassigned; (-)) | MCF7 | MTT |  |  | pIC50 | 4.63 |
| CCCCCCCCCCCCCCCCOP(=O)([O-])OCC[N+](C)(C)C | THP-1 |  |  | 72 h | CC50 | > 40 µM |
| CSc1ccc(OCc2ncc([N+](=O)[O-])n2C)cc1 | THP-1 | MTT |  | 72 h | CC50 | > 62.5 µM |
| CC(=O)O[C@@H]1c2c(ccc3ccc(=O)oc23)OC(C)(C)[C@@H]1OC(=O)C1(C)OC1C (stereo partly drawn) | HEp-2 | WST-1 |  |  | pIC50 | 4.44 |
| OC[C@@H]1[C@@H](O)[C@H](O)[C@@H](O)CN1CC/C=C/CCOc1cc(F)ccc1F | MDBK | MTT |  |  | CC50 | > 500 µM |
| CC[C@H](C)C(=O)O[C@H]1C[C@@H](C)C=C2C=C[C@H](C)[C@H](CC[C@@H]3C[C@@H](O)CC(=O)O3)[C@H]21 | SW-620 | SRB |  | 72 h | pIC50 | 7.10 |
| Cc1cccc2nc(-c3ccc([N+](=O)[O-])o3)[nH]c12 | HEp-2 | resazurin |  | 72 h | CC50 | 1.7 µM |
| CC1(C)CC[C@]2(C)CC[C@]3(C)[C@H]4CC=C5[C@@H](CC[C@H](O)C5(C)C)[C@]4(C)CC[C@@]3(C)[C@@H]2C1 | HEp-2 | WST-1 |  |  | pIC50 | 4.32 |
| C[C@H]1[C@H](C)CC[C@]2(C(=O)O)CC[C@]3(C)C(=CC[C@@H]4[C@@]5(C)CC[C@H](O)C(C)(C)[C@@H]5CC[C@]43C)[C@H]12 | WS1 |  |  | 48 h | pIC50 | 4.85 |
| O=[N+]([O-])c1ccc(-c2nc3cccc(O)c3[nH]2)o1 | HEp-2 | resazurin |  | 72 h | CC50 | 31.6 µM |
| CC(C)(C)CC(C)(C)Nc1c(-c2ccccc2)nc2ncccn12 | MCF7 | MTT | 25 µM | 48 h | viability | 44.9% |
| c1cc(CN2CCCNCCNCCCNCC2)ccc1CN1CCCNCCNCCCNCC1 | TZM-bl |  |  |  | CC50 | > 1 µM |
| C[C@@H]1O[C@@H](OC[C@H]2O[C@@H](Oc3c(-c4ccc(O)c(O)c4)oc4cc(O)cc(O)c4c3=O)[C@H](O)[C@@H](O)[C@@H]2O)[C@H](O)[C@H](O)[C@H]1O | TZM-bl | MTT |  | 48 h | CC50 | > 250 µg/mL |
| CC(=O)OC1c2c(ccc3ccc(=O)oc23)OC(C)(C)C1OC(=O)C(C)(O)C(C)O (stereo not drawn) | MCF7 | WST-1 |  |  | pIC50 | 5.21 |
